Type in all cases: functional
The test system of assay [1] is Staphylococcus epidermidis. As to the kind of experiment: Antibacterial activity against methicillin-sensitive Staphylococcus epidermidis ATCC 12228 by broth microdilution method. In short, it runs like this:
(§1)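 Value is the minimum inhibitory concentration (MIC), determined by broth microdilution following CLSI recommendations. Strains ATCC 29213, 15 and 09-06 are methicillin-sensitive S. aureus; ATCC 12228 and 09-9 are methicillin-sensitive S. epidermidis.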
For orientation: Broth dilution looks for growth in wells or tubes with falling amounts of substance.

In assay [2] the test system is Staphylococcus epidermidis. Nature of the assay: Antibacterial activity against methicillin-resistant Staphylococcus epidermidis 09-3 by broth microdilution method.
Assay [3] has as its system Staphylococcus epidermidis. As to the kind of experiment: Antibacterial activity against methicillin-sensitive Staphylococcus epidermidis 09-9 by broth microdilution method. In short, it runs like this:
as §1

Assay [4] relates to Staphylococcus aureus. Nature of the assay: Antibacterial activity against methicillin-resistant Staphylococcus aureus 09-13 by broth microdilution method. In short, it runs like this: (§2)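 MIC determined by broth microdilution following CLSI recommendations; strain is a methicillin-resistant S. aureus (MRSA).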
The subject of assay [5] is Staphylococcus aureus. As to the kind of experiment: Antibacterial activity against methicillin-sensitive Staphylococcus aureus 09-6 by broth microdilution method. The method in brief:
as §1

Assay [6] concerns Staphylococcus aureus. As to the kind of experiment: Antibacterial activity against methicillin-sensitive Staphylococcus aureus 15 by broth microdilution method. In short, it runs like this: as §1
In assay [7] the test system is Staphylococcus aureus. As to the kind of experiment: Antibacterial activity against methicillin-resistant Staphylococcus aureus ATCC 33591 by broth microdilution method. The method in brief:
as §2

The subject of assay [8] is Staphylococcus aureus. Nature of the assay: Antibacterial activity against methicillin-sensitive Staphylococcus aureus ATCC 29213 by broth microdilution method. In short, it runs like this:
as §1

The record followed here is ChEMBL document CHEMBL2434850, “Synthesis and antibacterial activity of novel modified 5-O-mycaminose 14-membered ketolides” (2013).

In brackets after ≈: the same amount, converted by molar mass.

In general, MIC refers to the least concentration at which growth counts as inhibited. Turning to `CC[C@H]1OC(=O)[C@H](C)C(=O)[C@H](C)[C@@H](O[C@@H]2O[C@H](C)[C@@H](OC(=O)NCCc3ccccc3)[C@H](N(C)C)[C@H]2O)[C@@](C)(OC)C[C@@H](C)/C(=N\O)[C@H](C)[C@H]2OC(=O)O[C@@]21C`, the MIC in assay [1] was 0.5 µg/mL (≈ 0.631 µM); in assay [2], over 32 µg/mL; in assay [3], 2 µg/mL (≈ 2.53 µM); against Staphylococcus aureus [4], over 32 µg/mL; in the assay with Staphylococcus aureus [5] it was 1 µg/mL (≈ 1.26 µM); in the assay on Staphylococcus aureus [6], 1 µg/mL (≈ 1.26 µM). Besides, the values for the minimal inhibitory concentration (MIC) against Staphylococcus aureus [7] and with Staphylococcus aureus [8] were over 32 µg/mL and 1 µg/mL (≈ 1.26 µM), respectively.
As to `CC[C@H]1OC(=O)[C@H](C)C(=O)[C@H](C)[C@@H](O[C@@H]2O[C@H](C)[C@@H](OC(=O)NCCc3ccccc3)[C@H](N(C)C)[C@H]2O)[C@@](C)(OC)C[C@@H](C)/C(=N\OC(=O)NCCc2ccccc2)[C@H](C)[C@H]2OC(=O)O[C@@]21C`, the MIC (in assay [1]; in assay [2]; in assay [3]; with Staphylococcus aureus [4]; in the assay on Staphylococcus aureus [5]; in the assay with Staphylococcus aureus [6]) was over 32 µg/mL in each case. Besides, the MIC in the assay on Staphylococcus aureus [7] and in the assay with Staphylococcus aureus [8] was over 32 µg/mL throughout.
For the molecule `CC[C@H]1OC(=O)[C@H](C)C(=O)[C@H](C)[C@@H](O[C@@H]2O[C@H](C)[C@@H](OC(=O)Nc3ccc(C(F)(F)F)cc3)[C@H](N(C)C)[C@H]2O)[C@@](C)(OC)C[C@@H](C)/C(=N\O)[C@H](C)[C@H]2OC(=O)O[C@@]21C`, the MIC in assay [1] is 32 µg/mL (≈ 38.5 µM); in assay [2] it was over 32 µg/mL; in assay [3] it was over 32 µg/mL; in the assay with Staphylococcus aureus [4], over 32 µg/mL; against Staphylococcus aureus [5] it was over 32 µg/mL; in the assay on Staphylococcus aureus [6] it was over 32 µg/mL. Further, the MIC against Staphylococcus aureus [7] and in the assay with Staphylococcus aureus [8] was over 32 µg/mL each time.
With `CC[C@H]1OC(=O)[C@H](C)C(=O)[C@H](C)[C@@H](O[C@@H]2O[C@H](C)[C@@H](OC(=O)NC3CCCCC3)[C@H](N(C)C)[C@H]2O)[C@@](C)(OC)C[C@@H](C)/C(=N\OC(=O)NC2CCCCC2)[C@H](C)[C@H]2OC(=O)O[C@@]21C`, the MIC was 32 µg/mL (≈ 35.8 µM) in assay [1]; over 32 µg/mL in assay [2]; over 32 µg/mL in assay [3]; over 32 µg/mL against Staphylococcus aureus [4]; over 32 µg/mL against Staphylococcus aureus [5]; over 32 µg/mL with Staphylococcus aureus [6]. Moreover, the figures for the MIC against Staphylococcus aureus [7] and in the assay on Staphylococcus aureus [8] were over 32 µg/mL and 32 µg/mL (≈ 35.8 µM), respectively.
On to `CCCCCNC(=O)O/N=C1\[C@H](C)C[C@](C)(OC)[C@H](O[C@@H]2O[C@H](C)[C@@H](OC(=O)NCCCCC)[C@H](N(C)C)[C@H]2O)[C@@H](C)C(=O)[C@@H](C)C(=O)O[C@H](CC)[C@@]2(C)OC(=O)O[C@@H]2[C@H]1C`, for which the MIC (in assay [1]; in assay [2]; in assay [3]; with Staphylococcus aureus [4]; against Staphylococcus aureus [5]; with Staphylococcus aureus [6]) was over 64 µg/mL in each case. For the same molecule, the MIC in the assay with Staphylococcus aureus [7] and in the assay on Staphylococcus aureus [8] was over 64 µg/mL throughout.
Consider `CC[C@H]1OC(=O)[C@H](C)C(=O)[C@H](C)[C@@H](O[C@@H]2O[C@H](C)[C@@H](OC(=O)NCCCl)[C@H](N(C)C)[C@H]2O)[C@@](C)(OC)C[C@@H](C)/C(=N\OC(=O)NCCCl)[C@H](C)[C@H]2OC(=O)O[C@@]21C`, for which the MIC (in assay [1]; in assay [2]; in assay [3]; with Staphylococcus aureus [4]; against Staphylococcus aureus [5]; in the assay with Staphylococcus aureus [6]) was over 32 µg/mL each time. Moreover, the MIC against Staphylococcus aureus [7] and against Staphylococcus aureus [8] was over 32 µg/mL each time.
Turning to `CC[C@H]1OC(=O)[C@H](C)C(=O)[C@H](C)[C@@H](O[C@@H]2O[C@H](C)[C@@H](O)[C@H](N(C)C)[C@H]2O)[C@@](C)(OC)C[C@@H](C)/C(=N\O)[C@H](C)[C@H]2OC(=O)O[C@@]21C`, the MIC was 2 µg/mL (≈ 3.1 µM) in assay [1]; over 64 µg/mL in assay [2]; 2 µg/mL (≈ 3.1 µM) in assay [3]; over 64 µg/mL against Staphylococcus aureus [4]; 2 µg/mL (≈ 3.1 µM) against Staphylococcus aureus [5]; over 64 µg/mL in the assay on Staphylococcus aureus [6]. The MIC in the assay with Staphylococcus aureus [7] is over 64 µg/mL; against Staphylococcus aureus [8], 2 µg/mL (≈ 3.1 µM).
On to `CC[C@H]1OC(=O)[C@H](C)[C@@H](O[C@H]2C[C@@](C)(OC)[C@@H](O)[C@H](C)O2)[C@H](C)[C@@H](O[C@@H]2O[C@H](C)C[C@H](N(C)C)[C@H]2O)[C@](C)(OC)C[C@@H](C)C(=O)[C@H](C)[C@@H](O)[C@]1(C)O` [CLARITHROMYCIN], for which the minimum inhibitory concentration (MIC) in assay [1] is 0.06 µg/mL (≈ 0.0802 µM); in assay [2] it was over 64 µg/mL; in assay [3] it was 4 µg/mL (≈ 5.35 µM); against Staphylococcus aureus [4], over 64 µg/mL; against Staphylococcus aureus [5], 0.06 µg/mL (≈ 0.0802 µM); against Staphylococcus aureus [6] it was 0.5 µg/mL (≈ 0.668 µM). Besides, the MIC was over 64 µg/mL against Staphylococcus aureus [7] and 0.06 µg/mL (≈ 0.0802 µM) against Staphylococcus aureus [8].
Turning to `CC[C@H]1OC(=O)[C@H](C)C(=O)[C@H](C)[C@@H](O[C@@H]2O[C@H](C)C[C@H](N(C)C)[C@H]2O)[C@](C)(OC)C[C@@H](C)C(=O)[C@H](C)[C@H]2N(CCCCn3cnc(-c4cccnc4)c3)C(=O)O[C@]12C` [TELITHROMYCIN], the MIC in assay [1] is 0.06 µg/mL (≈ 0.0739 µM); in assay [2], 32 µg/mL (≈ 39.4 µM); in assay [3] it was 0.06 µg/mL (≈ 0.0739 µM); in the assay with Staphylococcus aureus [4], over 32 µg/mL; with Staphylococcus aureus [5], 0.5 µg/mL (≈ 0.616 µM); with Staphylococcus aureus [6] it was 2 µg/mL (≈ 2.46 µM). In addition, the MIC was over 32 µg/mL against Staphylococcus aureus [7] and 0.5 µg/mL (≈ 0.616 µM) in the assay on Staphylococcus aureus [8].
